Calls of active or inactive are those of the source. No cut-off for these calls is given here.
Tests used:
[1] = molecular target: T1, Hypoxia inducible factors; HIF-1-alpha, HIF-2-alpha (Homo sapiens, UniProt Q16665+Q99814); test: Inhibition of hypoxia-induced HIF1 activation in human T47D cells after 16 hrs by pTK-HRE3-luciferase reporter gene assay; type: cell-based
Outline: (§1)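 Cells transiently transfected with the pHRE-TK-Luc reporter (HIF-1) or the CMV-driven pGL3-Control plasmid, given compound, then exposed for 16 h to hypoxia (1% O2/5% CO2/94% N2, 37°C) or 10 μM 1,10-phenanthroline. Luciferase read-out: % inhibition = (1 − treated/induced light output) × 100. One experiment in triplicate.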

[2] = test system: T47D; test: Cytotoxicity against human T47D cells under hypoxic condition after 48 hrs by natural red method; type: functional, cell-based
Outline: (§2)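 Cells plated at 30,000/well in DMEM/F12 with 10% FCS and antibiotics and left overnight, then given compound in serum-free DMEM/F12. After a 30 min pre-exposure, incubation ran 48 h under normoxia (5% CO2/95% air) or hypoxia (1% O2/5% CO2/94% N2). Viability was read by neutral red, expressed as % inhibition, from one experiment in triplicate.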

[3] = test system: PC-3; test: Cytotoxicity against human PC3 cells under hypoxic condition after 48 hrs by natural red method; type: functional, cell-based; settings: PC-3, 48 h; outline: as §2
[4] = test system: T47D; test: Cytotoxicity against human T47D cells under normoxic condition after 48 hrs by natural red method; type: functional, cell-based; outline: as §2
[5] = molecular target: T1, Hypoxia inducible factors; HIF-1-alpha, HIF-2-alpha; test: Inhibition of hypoxia-induced HIF1 activation in human PC3 cells after 16 hrs by pTK-HRE3-luciferase reporter gene assay; type: cell-based; settings: pc-3; outline: as §1
[6] = Selectivity ratio of IC50 for inhibition of hypoxia-induced HIF1 activation in human T47D cells to IC50 for cytotoxicity to human T47D cells; type: toxicity, cell-based; settings: read-out: Ratio IC50
[7] = molecular target: T1, Hypoxia inducible factors; HIF-1-alpha, HIF-2-alpha; test: Inhibition of 1,10-phenanthroline-induced HIF1 activation in human PC3 cells after 16 hrs by pTK-HRE3-luciferase reporter gene assay; type: cell-based; settings: pc-3; outline: as §1
[8] = molecular target: T1, Hypoxia inducible factors; HIF-1-alpha, HIF-2-alpha; test: Inhibition of 1,10-phenanthroline-induced HIF1 activation in human T47D cells after 16 hrs by pTK-HRE3-luciferase reporter gene assay; type: cell-based; outline: as §1
[9] = test system: MCF7; test: Cytotoxicity against human MCF7 cells under hypoxic condition after 48 hrs by natural red method; type: functional, cell-based; settings: MCF7, 48 h; outline: as §2
[10] = test system: MDA-MB-231; test: Cytotoxicity against human MDA-MB-231 cells under normoxic condition after 48 hrs by natural red method; type: functional, cell-based; settings: MDA-MB-231, 48 h; outline: as §2
[11] = test system: MDA-MB-231; test: Cytotoxicity against human MDA-MB-231 cells under hypoxic condition after 48 hrs by natural red method; type: functional, cell-based; settings: MDA-MB-231, 48 h; outline: as §2
[12] = test system: PC-3; test: Cytotoxicity against human PC3 cells under normoxic condition after 48 hrs by natural red method; type: functional, cell-based; settings: PC-3, 48 h; outline: as §2
[13] = test system: MCF7; test: Cytotoxicity against human MCF7 cells under normoxic condition after 48 hrs by natural red method; type: functional, cell-based; settings: MCF7, 48 h; outline: as §2
[14] = test system: T47D; test: Inhibition of 1,10-phenanthroline-induced VEGF secretion in human T47D cells at 30 uM after 16 hrs by ELISA; type: functional, cell-based
Outline: (§3)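 T47D plated at 356,000 cells/well and left overnight at 37°C. Compound added in serum-free DMEM/F12 for 30 min under air, then 16 h under hypoxia (1% O2/5% CO2/94% N2) or with 10 μM 1,10-phenanthroline. Secreted VEGF in conditioned medium was measured by ELISA and normalized to total lysate protein (BCA).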

[15] = test system: T47D; test: Inhibition of electron transport protein complex 2 in human T47D cells assessed as decrease in oxygen consumption at 30 uM pretreated for 2 hrs before succinate addition by mitochondrial respiration assay; type: cell-based
Outline: (§4)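 T47D cells permeabilized with 30 μM digitonin in Clark-electrode chamber containing buffer of 20 mM HEPES pH 7.3, 120 mM KCl, 2 mM KH2PO4, 2 mM MgCl2, 1 mM EGTA, 0.3% fat-free BSA. Substrates: 5 mM pyruvate + 5 mM malate (complex I), 5 mM succinate (complex II), 5 mM ascorbate + 0.2 mM TMPD (complex IV); rotenone and antimycin A as inhibitors. Oxygen consumption monitored.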

[16] = Selectivity for inhibition of hypoxia-induced HIF1 activation in human T47D cells over cytotoxicity to human T47D cells; type: toxicity, cell-based
[17] = test system: T47D; test: Inhibition of hypoxia-induced VEGF secretion in human T47D cells after 16 hrs by ELISA; type: functional, cell-based; outline: as §3
[18] = test system: T47D; test: Inhibition of cellular respiration in human T47D cells assessed as oxygen consumption at 10 uM; type: functional
Outline: (§5)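 Intact T47D cells (5×10^6, equilibrated to 30°C) in 1 mL serum- and antibiotic-free DMEM/F12, with 17.5 mM glucose as substrate, in a Clark-type oxygen electrode. After 15 min baseline, compound in isopropyl alcohol injected at 3 min intervals. Oxygen consumption measured in triplicate; one-way ANOVA with Bonferroni post test.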

[19] = test system: T47D; test: Cytotoxicity against human T47D cells under hypoxic conditions at 30 uM after 48 hrs by natural red method; type: functional; outline: as §2
[20] = molecular target: T1, Hypoxia inducible factors; HIF-1-alpha, HIF-2-alpha; test: Inhibition of hypoxia-induced HIF1 activation in human T47D cells at 30 uM after 16 hrs by pTK-HRE3-luciferase reporter gene assay; type: cell-based; outline: as §1
[21] = molecular target: Aryl hydrocarbon receptor nuclear translocator (Homo sapiens) (UniProt P27540); test: Inhibition of hypoxia-induced nuclear HIF1beta in human T47D cells at 10 uM after 4 hrs by Western blot analysis; type: cell-based
[22] = test system: T47D; test: Inhibition of electron transport protein complex 3 in human T47D cells assessed as decrease in oxygen consumption at 30 uM pretreated for 2 hrs before succinate addition by mitochondrial respiration assay; type: cell-based; outline: as §4
[23] = test system: T47D; test: Inhibition of electron transport protein complex 1 in human T47D cells assessed as decrease in oxygen consumption at 30 uM pretreated for 2 hrs before malate and pyruvate addition by mitochondrial respiration assay; type: cell-based; outline: as §4
[24] = molecular target: Hypoxia-inducible factor 1-alpha (Homo sapiens) (UniProt Q16665); test: Inhibition of 1,10-phenanthroline-induced nuclear HIF1alpha in human T47D cells at 10 uM after 4 hrs by Western blot analysis; type: cell-based
[25] = test system: T47D; test: Inhibition of electron transport protein complex 4 in human T47D cells assessed as decrease in oxygen consumption at 30 uM pretreated for 2 hrs before TMPD/ascorbate addition by mitochondrial respiration assay; type: cell-based; outline: as §4
[26] = test system: T47D; test: Inhibition of cellular respiration in human T47D cells assessed as oxygen consumption at 30 uM; type: functional, cell-based; outline: as §5
[27] = molecular target: Hypoxia-inducible factor 1-alpha (Homo sapiens) (UniProt Q16665); test: Inhibition of hypoxia-induced nuclear HIF1alpha in human T47D cells at 10 uM after 4 hrs by Western blot analysis; type: cell-based

Sequence of Hypoxia-inducible factor 1-alpha (Homo sapiens) (Q16665 whole entry, looked up): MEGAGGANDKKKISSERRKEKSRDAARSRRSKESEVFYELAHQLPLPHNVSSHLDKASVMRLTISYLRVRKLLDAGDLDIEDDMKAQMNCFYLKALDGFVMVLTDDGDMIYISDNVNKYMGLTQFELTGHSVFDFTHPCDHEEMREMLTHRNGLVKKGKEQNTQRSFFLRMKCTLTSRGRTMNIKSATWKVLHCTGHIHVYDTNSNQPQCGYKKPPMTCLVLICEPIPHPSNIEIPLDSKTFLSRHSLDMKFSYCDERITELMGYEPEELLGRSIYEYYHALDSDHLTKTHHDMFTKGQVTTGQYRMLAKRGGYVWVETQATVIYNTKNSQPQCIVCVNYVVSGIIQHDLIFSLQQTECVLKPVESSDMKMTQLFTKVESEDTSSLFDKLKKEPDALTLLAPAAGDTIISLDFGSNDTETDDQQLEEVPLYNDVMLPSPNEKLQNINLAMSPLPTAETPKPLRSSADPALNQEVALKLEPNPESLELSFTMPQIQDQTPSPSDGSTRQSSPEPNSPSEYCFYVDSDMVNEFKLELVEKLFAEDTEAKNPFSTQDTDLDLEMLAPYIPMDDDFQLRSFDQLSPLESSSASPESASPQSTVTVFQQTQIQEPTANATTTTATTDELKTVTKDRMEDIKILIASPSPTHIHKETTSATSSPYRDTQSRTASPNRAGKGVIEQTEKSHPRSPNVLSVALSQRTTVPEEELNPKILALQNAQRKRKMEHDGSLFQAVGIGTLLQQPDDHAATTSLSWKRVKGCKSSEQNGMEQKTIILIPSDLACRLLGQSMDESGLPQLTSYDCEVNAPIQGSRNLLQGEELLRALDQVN
Sequence of Aryl hydrocarbon receptor nuclear translocator (Homo sapiens) (P27540 whole entry): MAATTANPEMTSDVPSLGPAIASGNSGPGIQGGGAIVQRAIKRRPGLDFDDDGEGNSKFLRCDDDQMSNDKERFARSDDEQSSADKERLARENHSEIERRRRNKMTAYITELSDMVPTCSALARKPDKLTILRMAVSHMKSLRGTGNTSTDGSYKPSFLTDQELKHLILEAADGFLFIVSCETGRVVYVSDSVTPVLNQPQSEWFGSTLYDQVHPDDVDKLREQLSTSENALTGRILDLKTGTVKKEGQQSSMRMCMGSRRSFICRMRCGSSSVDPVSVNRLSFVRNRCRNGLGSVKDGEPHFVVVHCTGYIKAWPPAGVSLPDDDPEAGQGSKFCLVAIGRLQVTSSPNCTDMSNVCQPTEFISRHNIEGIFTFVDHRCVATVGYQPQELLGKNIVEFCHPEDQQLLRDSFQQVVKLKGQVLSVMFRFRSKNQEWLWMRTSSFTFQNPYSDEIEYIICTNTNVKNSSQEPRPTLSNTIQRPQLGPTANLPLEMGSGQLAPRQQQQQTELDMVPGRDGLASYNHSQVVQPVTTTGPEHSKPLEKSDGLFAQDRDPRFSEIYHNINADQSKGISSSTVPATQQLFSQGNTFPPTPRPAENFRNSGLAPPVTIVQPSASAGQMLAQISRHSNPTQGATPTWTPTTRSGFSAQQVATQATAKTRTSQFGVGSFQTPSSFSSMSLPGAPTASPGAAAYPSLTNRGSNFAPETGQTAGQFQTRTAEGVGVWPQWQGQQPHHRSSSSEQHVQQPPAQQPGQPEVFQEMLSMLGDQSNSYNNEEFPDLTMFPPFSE

CC(=O)C1=CC[C@H]2[C@]3(C)CC[C@H]4C(C)(C)CCC[C@]4(CO)[C@H]3C[C@H](O)[C@]2(C)[C@H]1C=O
IC50 [1]: 400 nM | IC50 [2]: 1600 nM | IC50 [3]: 900 nM | IC50 [4]: 1000 nM | IC50 [5]: 500 nM | selectivity ratio [6]: 3 | IC50 [7]: 800 nM | IC50 [8]: 200 nM | IC50 [9]: 700 nM

CC(=O)C1=CC[C@H]2[C@]3(C)CC[C@H]4C(C)(C)CCC[C@]4(CO)[C@H]3CC(=O)[C@]2(C)[C@H]1C=O
IC50 [10]: 300 nM | IC50 [11]: 300 nM | IC50 [1]: 500 nM | IC50 [2]: 1800 nM | IC50 [12]: 800 nM | IC50 [3]: 1100 nM | IC50 [4]: 1200 nM | IC50 [5]: 900 nM | IC50 [7]: 1000 nM | IC50 [13]: 600 nM | IC50 [8]: 200 nM | IC50 [9]: 600 nM

C/C(=C\CCc1ccoc1)CC/C=C(\C)CCCC1=CC(=O)OC1 [FUROSPONGOLIDE]
inhibition [14]: inactive | Activity [15]: inactive | IC50 [10]: > 30000 nM | IC50 [11]: > 30000 nM | IC50 [1]: 2900 nM | IC50 [2]: > 30000 nM | IC50 [12]: > 30000 nM | selectivity ratio [16]: > 10 | inhibition [17]: Dose-dependent effect | IC50 [3]: > 30000 nM | inhibition at 10 µM [18]: 38% | inhibition at 30 µM [19]: 26% | inhibition [20]: 97% | IC50 [4]: 14000 nM | inhibition [21]: Active | IC50 [5]: > 30000 nM | Activity [22]: inactive | Activity [23]: Active | inhibition [24]: inactive | IC50 [7]: > 30000 nM | IC50 [13]: 29000 nM | IC50 [8]: 10900 nM | Activity [25]: inactive | inhibition [26]: Active | inhibition [27]: Active | IC50 [9]: > 30000 nM

COC(=O)[C@]12CCCC(C)(C)[C@@H]1CC[C@@]1(C)[C@@H]3CC=C(C(C)=O)[C@H](C=O)[C@@]3(C)C(=O)C[C@@H]12
IC50 [10]: 1900 nM | IC50 [11]: 2000 nM | IC50 [1]: 2700 nM | IC50 [2]: 10800 nM | IC50 [12]: 6400 nM | IC50 [3]: 10200 nM | IC50 [4]: 5500 nM | IC50 [5]: 7700 nM | IC50 [7]: 9000 nM | IC50 [13]: 6100 nM | IC50 [8]: 1000 nM | IC50 [9]: 6800 nM
